# Compound activity deposited in PubChem by several laboratories.
# SENP7 block = inhibitors of human SENP7 protease; 1.5% of 330,000 active; recombinant SENP7, Z-RLRGG-aminoluciferin luminescence, 40 min; Q9BQF6; AID 434973; inhibition, % at 5 µM;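 active means inhibition above about 50% at the single test dose, limit read from the data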
# SENP8 block-1 = inhibitors of human SENP8 protease. inhibition, % at 20 µM. Q96LD8. recombinant SENP8, Nedd8 substrate fluorescence. 0.64% of 360,000 active; in the data active means inhibition mostly above about 40%, no sharp cut-off; inactive means mostly below about 27%
# SENP8 block-2 = inhibitors of human SENP8 protease; Q96LD8; purified SENP8, Z-RLRGG-aminoluciferin cleavage, luminescence; inhibition, % at 10 µM; 1.2% of 330,000 active; AID 2540; in the data active means inhibition above about 50%
# Platelet DG rel = modulates dense granule release in human platelets | human platelet-rich plasma, SFLLRN dense granule ATP release, luminescence | inhibition, %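 (compounds screened at 7.5 µM in platelet-rich plasma)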 | 0.22% of 300,000 active | AID 1663;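 active means mean replicate score, as percent of positive control, at or above 50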
# SENP1 FRET inh = SENP1 (human) catalytic domain inhibition; recombinant SENP1 catalytic domain, CyPet-SUMO1-YPet FRET cleavage; 0.21% of 360,000 active; AID 624204; inhibition, % at 10 µM; Q9P0U3;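 active means inhibition at least 30% at 10 µM, raw YFP signal under a set limit, fluorescence ratio 0.5 to 1.5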
# Target sequence (Q9P0U3 419-644 limits assumed): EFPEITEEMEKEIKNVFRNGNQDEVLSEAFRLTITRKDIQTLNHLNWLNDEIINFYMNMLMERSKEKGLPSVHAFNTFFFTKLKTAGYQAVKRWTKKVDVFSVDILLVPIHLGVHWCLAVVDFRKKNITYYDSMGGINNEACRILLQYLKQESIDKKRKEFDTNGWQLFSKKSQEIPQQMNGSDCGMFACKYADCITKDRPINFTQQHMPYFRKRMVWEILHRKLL
#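 Material – human SENP1 catalytic domain · Input – SENP1 enzyme, 20 pM final · Compound dosing – single concentration of 10 µM compound, 0.5% DMSO final · Timing – enzyme reaction for 50 min at room temperature, dark · Measured by – FRET fluorescence in CFP and YFP emission channels · Control set – no-enzyme wells low, DMSO-plus-enzyme wells high control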
# SENP6 inh = SENP6 protease inhibition | Recombinant SENP6 catalytic domain, aminoluciferin luminescence | AID 2599 | inhibition, % at 10 µM | Q9GZR1 | 1.8% of 330,000 active;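 active means inhibition above about 50% at the single tested dose, limit read from the data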
# SENP8 conf = human SENP8 inhibition, confirmed | shares compounds with SENP7 block | Recombinant SENP8, Z-RLRGG-aminoluciferin luminescence, 60 min | inhibition, % at 12.5 µM | 40% of 6,200 active | AID 488912;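 active means mean inhibition across replicates above about 50%, limit read from the data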
# SENP6 conf = human SENP6 inhibition, confirmed; AID 488915; shares compounds with SENP7 block; inhibition, % at 12.5 µM; recombinant SENP6, Z-RLRGG-aminoluciferin luminescence; 58% of 6,200 active
# SENP7 confirm = confirmation of human SENP7 protease inhibitors. shares compounds with SENP7 block. recombinant SENP7, Z-RLRGG-aminoluciferin luminescence, 40 min. inhibition, % at 12.5 µM. 69% of 6,200 active. AID 488917
# Casp3 select = selectivity test for SENP inhibitors: human caspase-3 inhibition | 60% of 6,200 active | purified caspase-3, Z-DEVD-aminoluciferin luminescence, 60 min | shares compounds with SENP7 block | inhibition, % at 12.5 µM;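 active means mean inhibition above about 50%, limit read from the data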
# Target sequence (P42574 28-227 limits assumed): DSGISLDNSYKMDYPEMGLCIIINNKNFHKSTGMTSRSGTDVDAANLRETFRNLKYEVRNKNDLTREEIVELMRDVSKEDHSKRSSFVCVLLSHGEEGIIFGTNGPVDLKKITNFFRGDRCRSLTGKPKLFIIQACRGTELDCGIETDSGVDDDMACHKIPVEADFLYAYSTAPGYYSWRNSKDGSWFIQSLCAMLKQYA
# Luc interf = counter-screen for SENP inhibitors: luminescence interference | shares compounds with SENP7 block | 39% of 6,200 active | Pre-incubated SENP8/Z-RLRGG-aminoluciferin, luciferase luminescence interference | inhibition, % at 12.5 µM | AID 488919;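 active means mean inhibition above about 50% when retested at one dose, limit read from the data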
# A number is an active result; - = inactive; . = no result shown. A selection: hits, their analogues and other compounds. The true share with any hit is near 2.6%.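 How the source made its calls, unless noted: active means mean inhibition above about 50% in the one-dose retest (limit read from the data); inactive means the rest.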
SMILES,SENP7 block,SENP8 block-1,SENP8 block-2,Platelet DG rel,SENP1 FRET inh,SENP6 inh,SENP8 conf,SENP6 conf,SENP7 confirm,Casp3 select,Luc interf
CN(CC(=O)Nc1ccccc1Cl)C(=O)COC(=O)c1cccs1,-,-,-,.,-,-,.,.,.,.,.
Cc1cccc(NC(=O)c2ccc(S(=O)(=O)N3CCC(C)CC3)cc2)n1,-,-,-,-,-,-,.,.,.,.,.
CN1CC=C2C(C#N)=C(N)C(C#N)(C#N)[C@H](c3ccoc3)[C@H]2C1,-,-,-,-,-,76,-,-,-,-,-
COc1cccc(NC(=O)COC(=O)c2c(C)nn(-c3ccccc3)c2C)c1,73.5,-,65.4,.,-,75.9,70.8,66.7,90.4,69.7,74.7
CN(C)c1ccc(/C=C/c2nc3ccccc3c(=O)[nH]2)cc1,95,-,93,-,-,-,-,90,103,96,-
O=C(N/N=C/c1c(Cl)cccc1Cl)c1ccc(F)cc1,-,-,-,-,-,-,.,.,.,.,.
Cc1ccc(NS(=O)(=O)c2cccs2)c(C)c1,-,-,-,-,-,-,.,.,.,.,.
CCc1nn2cc(-c3ccccc3)nc2s1,96,-,89,-,-,94,-,94,101,95,84
COc1ccc(NC(=O)c2ccc(C)cc2)cc1,-,-,-,-,-,63,-,-,71,68,-
O=C(Cc1ccccc1)Nc1ncccn1,-,-,-,-,-,-,.,.,.,.,.
Cc1[nH]n(C(N)=S)c(=O)c1N=Nc1cccc(Cl)c1,72,-,89,-,-,91,-,-,-,-,-
Cc1nnc(N/N=C/c2ccc(-c3ccc(Br)cc3)o2)n1N,-,-,-,-,-,-,.,.,.,.,.
CCOC(=O)C(CC1=CS(=O)(=O)c2ccc(Cl)cc21)(NC(C)=O)C(=O)OCC,.,-,.,.,-,.,.,.,.,.,.
Cc1ccc(NC(=O)Cn2ccc(=O)[nH]c2=O)cc1,-,-,-,-,-,-,.,.,.,.,.
CN(C)c1ccc(N=Nc2cccc(F)c2)cc1,95,-,87,-,-,94,-,73,56,59,64
Nc1cc(N)nc(CS)n1,-,-,-,-,-,-,.,.,.,.,.
Cc1nc(-c2cc(-c3ccc(Cl)cc3)no2)cs1,92,-,68,-,-,76,-,-,-,-,-
Cc1ccc(-c2csc(N3C(=N)SCC3=O)n2)cc1,71,.,51,-,.,-,-,-,-,-,-
COc1ccc2cc3cc(C(=O)N4CCCC(C)C4)oc3nc2c1 (stereo not drawn),83,-,59,-,-,80,-,-,-,-,-
COc1cc2cc(CCCOC(=O)c3ccc(F)cc3)oc(=O)c2cc1OC,-,-,-,.,-,-,.,.,.,.,.
CC(=O)NC1Sc2ccccc2N=C1c1ccccc1 (stereo not drawn),85,-,84,-,-,89,-,69,97,66,-
CC(=O)c1cccc(-c2ccnc3c2CC(C(=O)NCC2CCOCC2)O3)c1 (stereo not drawn),.,-,.,.,-,.,.,.,.,.,.
CC(C)Cc1cc(C(=O)Nc2cccc(O)c2)no1,92,-,86,-,-,93,91,91,99,92,75
O=C(NCc1cccc(C(F)(F)F)c1)C1C(=O)Nc2ccccc2C(=O)N1C1CCCC1 (stereo not drawn),.,-,.,.,-,.,.,.,.,.,.
C(/C=C/c1ccccn1)=C\c1ccccc1,88.1,-,80.3,-,-,87.4,-,65.6,90.5,66.4,52.5
